ANO1 block – inhibitors of mouse TMEM16A calcium-activated chloride channel | Q8BHY3 | HEK293 TMEM16A/YFP iodide influx fluorescence, ionomycin | normalized B-score (activity score, 25-100; higher = stronger inhibition) at 10 µM | actives 1.2% (n = 310,000) | AID 588511;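 active means ratio plate-corrected score three or more library SD toward inhibition, starting fluorescence score within five deviations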;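 further: score derived from kinetic fluorescence span divided by baseline fluorescence per well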
Hep lipid drop – hepatic lipid droplet formation modulation; inhibition, % at 6.5 µM; AID 1656; AML12 mouse hepatocytes, oleate lipid droplets, BODIPY imaging; actives 0.4% (n = 240,000);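 active means lipid droplet intensity inhibited by at least 50%, with more than 500 cells counted; inconclusive means wells with under 300 cells, treated as cytotoxic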
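material = mouse AML12 hepatocyte cell line, fixed after treatment | also added = 100 µM oleic acid challenge | doses = compound at 6.5 µM only | schedule = overnight exposure | technique = Image-based BODIPY and DAPI two-channel analysis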
UPR XBP1 act – adaptive UPR (XBP1) activation; actives 0.33% (n = 330,000); CHO-XBP1 luciferase reporter, IRE1-XBP1 UPR activation, luminescence; percent of tunicamycin response, DMSO as zero; AID 463104; activation, % at 20 µM;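 active means versus positive control, 20 µM dose yields 30% or more activation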;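 further: 100% = tunicamycin at 10 µg/mL and 0% = DMSO only wells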
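Assay system: IRE1-XBP1 luciferase reporter CHO line. Input: 1000 cells/well. Buffer or medium: F12 with 10% serum. Doses: 20 µM, 1% DMSO. Times: overnight seeding at 37 °C, 6 h compound treatment at 37 °C. Technique: Steady-Glo luciferase glow luminescence, 10 min after reagent addition.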
ANO1 activ – activators or potentiators of mouse TMEM16A chloride channel | Q8BHY3 | HEK293 TMEM16A/YFP-H148Q/I152L, iodide quench fluorescence; active compounds read low | B-score at 10 µM | actives 0.3% (n = 340,000);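 active means fluorescence-ratio B-score plate-corrected deviation score at least 3 library SD below zero, with starting fluorescence score within 5 deviations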;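 further: channel opened by trigger with iodide after compound preincubation; score built on the fluorescence ratio of max minus min over baseline; more negative score means more quench and so TMEM16A activation or potentiation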
CHOP UPR activ – activators of apoptotic arm of unfolded protein response (CHOP) | CHO-CHOP luciferase reporter, UPR activation, luminescence; percent of tunicamycin response over DMSO baseline | activation, % at 10 µM | actives 0.34% (n = 330,000) | AID 449763;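 active means at 10 µM dose, activation of 40% or more, normalized to positive control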;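 further: 100% = tunicamycin at 10 µg/mL and 0% = DMSO alone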
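Test system: CHO CHOP reporter cells. Input: 500 CHO-CHOP cells per well. Medium: F12 with 10% FBS. Technique: luciferase luminescence. Measure: percent activation relative to tunicamycin control. Dosing: 10 µM compound, 0.5% DMSO. Timing: 16-18 h cell attachment, then 6 h compound exposure, 37 °C.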
CHOP inh – CHOP inhibition in unfolded protein response; CHO-K1 CHOP-promoter luciferase, tunicamycin-induced, 15-18 h; inhibition, % at 10 µM; actives 3.8% (n = 220,000); AID 2732;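 active means compounds that reduced the stress-induced luciferase reporter signal by more than about 70% of percent inhibition, limit read from the data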;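 further: 0% = tunicamycin plus vehicle and 100% = wells without tunicamycin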
* = called active by the depositor; i = inactive; ? = inconclusive; . = no result shown; ! = not confirmed by another sample. Rows were chosen to be rich in hits. Some 4.2% of all compounds tested hit in one or more screens of this group.

SMILES	ANO1 block	Hep lipid drop	UPR XBP1 act	ANO1 activ	CHOP UPR activ	CHOP inh
CCOC(=O)C1CCN(CC(=O)c2c(C)n(C)c3ccc(OC)cc23)CC1	i	-47	-3	i	-2	.
CCOC(=O)CSc1c(-c2ccccc2)c2cc(Cl)ccc2[nH]c1=O	i	7	-2	i	4	91*
O=C(Nc1nc2ccccc2s1)C1c2ccccc2Oc2ccccc21	i	0	-4	i	-1	85*
CSc1ccccc1C(=O)Nc1ccccc1C	i	-10	1	i	1	1
Cc1ccc2nc(N3CCN(C)CC3)c(C#N)cc2c1	i	.	2	i	0	11
COc1ccc(-c2noc(CCC(=O)NCc3cc(Br)ccc3OC)n2)cc1	i	-16	-2	i	4	45
C=CCNS(=O)(=O)c1cc(S(=O)(=O)NCC=C)c(OC)cc1OC	i	7	0	i	2	-14
CC(C)N(C(=O)COC(=O)CCC(=O)c1cccs1)c1ccccc1	.	.	-3	i	0	.
COc1ccc(/C=C/C(=O)C(C(N)=O)=C2SCCS2)cc1	i	28	-1	i	6	-33
Cn1c(=O)c2c(ncn2CC(=O)Nc2nc(-c3ccccc3Cl)cs2)n(C)c1=O	i	.	0	-10*	-1	19
N#CC1=C(N)Oc2n[nH]c(-c3cccs3)c2C1c1ccncc1 (centres undefined)	i	-8	-2	i	0	-1
Cc1csc2nc(CSc3nncn3-c3ccccc3)c(Br)n12	i	-11	1	i	-3	39
CCC(C)(C)n1nnnc1C(c1ccc(O)c(OC)c1)N1CCc2ccccc2C1 (centres undefined)	i	.	-5	i	42*	-65
Cc1ccc(C(=O)NNC(=O)CCCN2C(=O)/C(=C/c3ccccc3Cl)SC2=S)cc1	i	-6	-4	i	0	31
O=C(CN1CCN(Cc2ccccc2Cl)CC1)N/N=C/c1ccco1	i	-8	-2	i	-1	-26
COc1ccc(-n2c(C)ccc2-c2ccccc2)cn1	i	-8	3	-4.8*	0	.
COc1ccc(Cn2c(/C=C/c3ccccc3)nc3ccccc32)cc1	i	.	7	i	8	47
Cc1cc(/C=C2/SC(=S)N(c3ccc([N+](=O)[O-])cc3)C2=O)c(C)n1-c1cccnc1	i	-61	-2	i	8	71*
CSc1ncc(Cl)c(C(=O)Nc2cccc(Cl)c2)n1	i	-32	-1	i	0	.
O=C(CN(C(=O)CCC(=O)Nc1nccs1)c1ccccc1F)NCC1CCCO1 (centres undefined)	i	0	-2	i	-1	73*
CCOc1ccc(NC(=O)NCCCn2c(C)nc3cc(C)c(C)cc32)cc1	i	.	-1	i	3	10
O=[N+]([O-])c1cc(S(=O)(=O)Nc2ccccc2)ccc1NCc1cccnc1	i	-7	-4	i	0	6
CC[C@@H](C(=O)[C@@H](C)[C@@H](O)[C@H](C)[C@@H]1O[C@@H]([C@@H](CC)C(=O)O)CC[C@@H]1C)[C@H]1O[C@]2(C=C[C@@H](O)[C@]3(CC[C@@](C)([C@H]4CC[C@](O)(CC)[C@H](C)O4)O3)O2)[C@H](C)C[C@@H]1C	.	.	.	i	.	.
O=C(Nc1ccc(Br)cc1)c1ccc(N2C(=O)C3CC=C(Cl)CC3C2=O)cc1 (centres undefined)	i	6	-2	i	-2	77*
O=C(O)Cc1c[nH]c2ccccc12	i	.	-1	i	-2	.
SMILES	ANO1 block	Hep lipid drop	UPR XBP1 act	ANO1 activ	CHOP UPR activ	CHOP inh
CS(=O)(=O)N1CCN(c2ccccc2NC(=O)Cc2ccc(Cl)cc2)CC1	i	-4	-5	-25*	1	16
C=CCNC(=O)CN1c2cccc3cccc(c23)S1(=O)=O	i	-30	0	-6.6*	1	.
COc1ccc(Cl)c2c1[nH]c1nc(SCc3cccnc3)nnc12	i	-3	4	i	1	86*
O=C(NNC(=O)c1cc(-c2ccccc2)nc2ccccc12)Nc1cccc(Cl)c1	100*	-3	-3	i	-1	1
COc1ccc(Nc2nnc(SCC(=O)Nc3cc(C)on3)s2)cc1	.	-2	.	i	.	85*
S=c1[nH]nc(C2CCCCC2)n1/N=C/c1ccc(Br)s1	i	.	3	i	-3	95*
COc1cccc(/C=N/NC(=O)c2cc3c(OC)cccc3[nH]2)c1O	i	0	-2	i	-1	92*
C=CCSC1=N/C(=C\c2ccc(C)o2)C(=O)S1	i	-2	7	i	-2	72*
COC(=O)/C=c1\[nH]c2nnc(C)n2c1=O	i	-9	-1	i	1	10
O=[N+]([O-])c1cccc(-c2nnc(C34CC5CC(CC(C5)C3)C4)o2)c1	i	0	-1	i	2	41
O=C(CN1CCN(S(=O)(=O)c2ccccc2)CC1)NC(=O)NCc1ccccc1	i	.	-1	-11*	-1	15
Cc1ccc(-c2noc(CN(C(=O)C(c3ccccc3)c3ccccc3)C(C)C)n2)cc1	i	.	2	i	-1	22
CCC(C)NC(=O)c1ccc(Cl)c(S(=O)(=O)Nc2ccccc2N2CCOCC2)c1 (centres undefined)	.	.	-1	i	-1	.
Cc1ccc(S(=O)(=O)N2CCN(C(=O)c3cc(S(=O)(=O)N(C)C)ccc3N3CCCC3)CC2)c(C)c1	.	.	-2	i	0	.
CCCCCc1c(C)[nH]c2nc3ccccc3n2c1=O	i	0	4	i	4	.
CCCNC(=O)Nc1cc(S(=O)(=O)CC)ccc1O	i	-10	3	i	2	4
CCc1ccc(-c2cc(C)no2)cc1S(=O)(=O)NCCc1ccc(OC)c(OC)c1	100*	-49	-2	i	0	.
CCOC1=C/C(=C/c2c(N)n3nc(CC(=O)N4CCCC4)sc3nc2=O)C=CC1=O	i	15	-6	i	-1	.
CCc1c(C)c2cc(Cl)c(O)c(CN3CCCC3)c2oc1=O	i	-2	-3	i	-1	.
N#Cc1c(NC(=O)CN2CCOCC2)oc(-c2ccccc2)c1-c1ccccc1	i	5	-2	i	1	35
O=C(c1ccc(O)cc1)c1ccc(Cl)cc1	i	.	3	i	1	83*
